The record followed here is PubChem BioAssay AID624431 (The Scripps Research Institute Molecular Screening Center, 2012).

The list shows a part of the results. Values without a mark were called inactive. Calls of active or inactive are those of the source.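 Rule for the calls: active = mean inhibition over triplicates exceeds the hit threshold derived for the earlier primary screening run (cut at about 25% in these data); inactive = the rest.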

In this assay the target is Arf-GAP with SH3 domain, ANK repeat and PH domain-containing protein 1 (Homo sapiens) (UniProt Q9ULH1). In words: blockers of ASAP1-stimulated Arf1 GTP hydrolysis – biochemical, fluorescence polarization, human, triplicate, confirmation (AID 624431). The settings on record: ASAP1-stimulated Arf1 GTPase, GDP fluorescence polarization; at 16.5 µM; stronger effect = higher value. A digest of the protocol: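 Detection: Fluorescence polarization, free GDP displacing antibody-bound GDP Alexa 633 tracer | System: ASAP1 GAP domain protein (residues 325-724) | Schedule: 20-min ASAP1–compound and 120-min Arf1-GTP steps at 25 °C, 60-min tracer | Benchmarks: Wells without ASAP1 as full-inhibition reference control | Read-out: % inhibition versus wells lacking ASAP1 | Compound dosing: 16.5 µM single dose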
Arf-GAP with SH3 domain, ANK repeat and PH domain-containing protein 1 (Homo sapiens), sequence (Q9ULH1 325-724 limits assumed): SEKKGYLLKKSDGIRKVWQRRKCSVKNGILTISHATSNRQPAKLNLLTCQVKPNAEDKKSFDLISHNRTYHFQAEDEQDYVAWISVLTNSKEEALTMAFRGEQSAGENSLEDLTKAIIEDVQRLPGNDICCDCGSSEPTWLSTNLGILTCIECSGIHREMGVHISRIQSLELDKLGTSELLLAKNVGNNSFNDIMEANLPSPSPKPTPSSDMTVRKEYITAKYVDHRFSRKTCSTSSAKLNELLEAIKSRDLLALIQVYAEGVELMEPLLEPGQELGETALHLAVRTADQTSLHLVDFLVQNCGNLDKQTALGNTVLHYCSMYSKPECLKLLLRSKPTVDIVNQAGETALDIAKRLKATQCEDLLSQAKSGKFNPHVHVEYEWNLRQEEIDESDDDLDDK
On the technique in general: Polarisation of emitted light reports the rotation of a fluorescent probe.
Consider `COc1ccc(C(CNC(=O)c2cccc(S(=O)(=O)Nc3ccccc3Cl)c2)N2CCOCC2)cc1` (stereo unspecified), for which the inhibition was 16.6%.
The figure for `C=CCNc1nc(N)c(C(=C(C#N)C#N)c2ccccc2)s1` is 13.1%; for `COC(=O)c1ccc(NCC(=O)c2ccccc2)cc1` it is -2.85%; for `O=C(NC1=CC(=O)c2ccccc2C1=O)c1ccccc1` it is 13.6%.
As for `CC(=O)Nc1cc(-c2ccc(N3CCN(C)CC3)cc2)cn2c(-c3cccc(C(=O)N(C)C)c3)cnc12`, the inhibition was 69.3% (active).
Take `CCOC(=O)c1ccc(Nc2cc3ccccc3c(=O)[nH]2)cc1`: the inhibition is 9.9%.
The figure for `CC(=O)Nc1cc(-c2ccc(N3CCN(C)CC3)cc2)cn2c(-c3ccc(F)cc3)cnc12` is 40.5% (active); for `OCCNc1nc(Nc2ccc(Cl)c(Cl)c2)nc2ccccc12` it is 26.6% (active); for `Cc1cccc(-n2ncc(Cl)c(Cl)c2=O)c1` it is -3.51%.
With `COc1cc(/C=N/Nc2nn3cnnc3c3ccccc23)cc(OC)c1OC`, the inhibition was 39% (active).
For the compound `Cc1ccc2nc(SCC(=O)N3CC(C)OC(C)C3)nc(=O)n2c1` (stereo unspecified), the inhibition was 54.1% (active).
With `CCN1CCN(CCNC(=O)c2ccc3c(c2)NC(=O)/C(=C\c2ccc(OC)c(OC)c2)S3)CC1` the figure was 94% (active); with `O=c1/c(=C/c2ccc(CNS(=O)(=O)c3ccccc3)o2)sc2n1CCN=2`, -9.13%.
Turning to `CCN(CC)c1ccc2cc(C(N)=O)/c(=N\NC(=O)c3ccncc3)oc2c1`, the inhibition is 87.2% (active).
The figure for `N#Cc1cc([N+](=O)[O-])ccc1Oc1cccc(/C=N/NC(=O)c2ccc(Cl)cc2)c1` is 31.5% (active); for `C=CCC[C@@H](CCCCC)OC(=O)/C=C/[C@@H](O)[C@H](O)C[C@H](O)CC=C` it is 1.35%.
The figure for `CC(=O)N(C1=C(Cl)C(=O)c2ccccc2C1=O)c1ccc(C(=O)O)cc1` is 22.3%; for `c1ccc(-c2cc(-c3nnc4sc(-c5ccccn5)nn34)[nH]n2)cc1` it is 33% (active).
The figure for `CC(=O)c1cccc(-c2cnc3c(NC=O)cc(-c4ccc(N5CCN(C)CC5)cc4)cn23)c1` is 77.7% (active); for `COc1ccc(/C=N/Nc2ncnc3sc4c(c23)CCCC4)cc1O` it is 26.2% (active); for `COc1ccc(-n2nnnc2SCC(=O)c2ccc(OC)c(OC)c2)cc1` it is 30.7% (active).

One may read the inhibition as the relative decrease from the control value, in per cent.
